The source made the active and inactive calls. The calls are words filed in the database; no cut-off is given here.
Columns and labels:
Coagulation factor X = Coagulation factor X (Homo sapiens, UniProt P00742); assay: Inhibition of coagulation factor 10a (unknown origin) incubated for 2 mins in presence of AT3 by chromogenic substrate based […] assay
Summary of the method: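 Two-stage chromogenic anti-FXa: sample (heparin 0.002-500 nM or trisaccharide 3.9-4000 nM) with ATIII (0.04 IU), 2 min at 37 °C; FXa (0.32 μg) added, 2 min at 37 °C; chromogenic substrate added, stopped after 2 min with citric acid (20 g/L). Absorbance at 405 nm in triplicate, minus reverse-order sample blank.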

Heparanase = target: T1, Heparanase (Homo sapiens, UniProt Q9Y251); assay: Inhibition of heparanase (unknown origin) using biotin-heparan sulfate-Eu cryptate as substrate preincubated for 10 mins followed by substrate addition and measured after 60 mins by TR-FRET assay
T1 sequence (Q9Y251 whole entry): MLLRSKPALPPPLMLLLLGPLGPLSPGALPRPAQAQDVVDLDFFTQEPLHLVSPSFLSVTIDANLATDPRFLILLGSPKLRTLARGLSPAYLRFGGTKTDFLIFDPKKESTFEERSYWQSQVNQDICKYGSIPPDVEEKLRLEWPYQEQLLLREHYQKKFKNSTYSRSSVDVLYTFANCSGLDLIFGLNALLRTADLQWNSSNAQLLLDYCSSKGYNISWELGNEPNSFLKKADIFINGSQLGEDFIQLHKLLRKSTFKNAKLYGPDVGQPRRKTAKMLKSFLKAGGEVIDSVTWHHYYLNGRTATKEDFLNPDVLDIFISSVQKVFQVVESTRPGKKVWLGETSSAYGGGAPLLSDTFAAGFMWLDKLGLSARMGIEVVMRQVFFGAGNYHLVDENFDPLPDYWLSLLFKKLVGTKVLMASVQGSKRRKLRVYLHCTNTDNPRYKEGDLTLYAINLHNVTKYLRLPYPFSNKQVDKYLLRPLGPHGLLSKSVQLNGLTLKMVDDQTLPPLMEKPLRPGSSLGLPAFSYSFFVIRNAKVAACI

Prothrombin = Prothrombin (Homo sapiens, UniProt P00734); assay: Inhibition of coagulation factor 2a (unknown origin) incubated for 2 mins in presence of AT3 by chromogenic substrate based […] assay
Summary of the method: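 Two-stage chromogenic anti-FIIa: sample (heparin 0.002-500 nM or trisaccharide 3.9-4000 nM) with ATIII (0.01 IU), 2 min at 37 °C; FIIa (1.2 nkat) added, 2 min at 37 °C; chromogenic substrate added, stopped after 2 min with citric acid (20 g/L). A405 read in triplicate; reverse-order sample blank subtracted.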

Platelet factor 4 = target: T2, Platelet factor 4 (Homo sapiens, UniProt P02776); assay: Binding affinity to PF4 (unknown origin) by BLI assay
T2 sequence (P02776 whole entry): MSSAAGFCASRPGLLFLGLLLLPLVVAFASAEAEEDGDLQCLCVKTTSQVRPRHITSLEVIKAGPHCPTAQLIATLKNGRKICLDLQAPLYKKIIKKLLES
Summary of the method: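 PF4 (100 nM) mixed with ligand (0.08-250 μM trisaccharide; heparin 0.4-400 nM); free PF4 probed against biotin-heparin (5 μg/mL, 18 kDa) loaded on streptavidin biosensors. Mass-transport conditions; response fitted to a solution-affinity equation.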

[1] = target: T3, Heparanase (Homo sapiens) (UniProt Q9Y251); assay: Inhibition of human recombinant heparanase assessed as reduction in [35S] labeled ECM degradation at 50 ug/ml incubated for 5 hrs relative to control
T3 sequence (whole entry): T1 sequence (Q9Y251 whole entry)
Summary of the method: (§1)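 [35S]sulfate-labeled ECM on 35 mm dishes incubated 5 h at 37 °C with recombinant human heparanase (0.5 ng/ml), with or without inhibitor, in 1 ml containing 50 mM NaCl, 1 mM DTT, 1 mM CaCl2, 10 mM phosphate-citrate pH 6.0. Released material gel-filtered on Sepharose 6B, eluted with PBS; 0.2 ml fractions counted for radioactivity.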

[2] = target: T3, Heparanase (Homo sapiens); assay: Inhibition of human recombinant heparanase assessed as reduction in [35S] labeled ECM degradation at 10 ug/ml incubated for 5 hrs relative to control; summary of the method: as §1
MIN6 [3] = assay: Inhibition of heparanase (unknown origin) assessed as reduction in ROS production in mouse MIN6 cells co-incubated with heparanase-producing CHO cells at 15 uM incubated for 24 hrs by mitochondrial ROS probe staining based fluorescence microscopic method; assay type: functional, cell-based
Summary of the method: (§2)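 MIN6 mouse insulinoma cells in high-glucose DMEM, 10% FBS, 50 μM β-mercaptoethanol, seeded in 4-well slide chambers. At ~50% confluency, switched to conditioned medium from heparanase-producing or control CHO cells and given PBS vehicle or inhibitor for 24 h. Stained with mitochondrial ROS tracker (100 nM); fluorescence imaged by microscopy and extent/intensity quantified.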

MIN6 [4] = assay: Inhibition of ROS production in mouse MIN6 cells at 15 uM incubated for 24 hrs by mitochondrial ROS probe staining based fluorescence microscopic method; assay type: functional, cell-based; summary of the method: as §2
[5] = target: T3, Heparanase (Homo sapiens); assay: Inhibition of heparanase (unknown origin) assessed as reduction in ROS-mediated SOD1 mRNA level in mouse MIN6 cells co-incubated with heparanase-producing CHO cells at 15 uM incubated for 24 hrs by qRT-PCR analysis; assay type: cell-based
Summary of the method: (§3)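 MIN6 cells grown in high-glucose DMEM/10% FBS/50 μM β-mercaptoethanol, cultured at ~50% confluency in conditioned medium from heparanase-producing or control CHO cells with PBS vehicle or inhibitor for 24 h. Total RNA extracted with Trizol; cDNA made from 500 ng RNA; transcripts measured by quantitative real-time PCR.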

[6] = target: T3, Heparanase (Homo sapiens); assay: Inhibition of heparanase (unknown origin) assessed as reduction in ROS-mediated ERO1alpha mRNA level in mouse MIN6 cells co-incubated with heparanase-producing CHO cells at 15 uM incubated for 24 hrs by qRT-PCR analysis; assay type: cell-based; summary of the method: as §3
MIN6 [7] = assay: Inhibition of ROS production in mouse MIN6 cells assessed as reduction in SOD1 mRNA level at 15 uM incubated for 24 hrs by qRT-PCR analysis; assay type: functional, cell-based; summary of the method: as §3
MIN6 [8] = assay: Inhibition of ROS production in mouse MIN6 cells assessed as reduction in ERO1alpha mRNA level at 15 uM incubated for 24 hrs by qRT-PCR analysis; assay type: functional, cell-based; summary of the method: as §3

Sequence of Coagulation factor X (P00742 41-179 limits assumed): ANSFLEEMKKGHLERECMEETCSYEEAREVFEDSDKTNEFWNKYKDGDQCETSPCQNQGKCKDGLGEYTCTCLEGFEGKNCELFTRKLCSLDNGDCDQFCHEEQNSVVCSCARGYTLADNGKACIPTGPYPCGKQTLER
Sequence of Coagulation factor X (P00742 235-488 limits assumed): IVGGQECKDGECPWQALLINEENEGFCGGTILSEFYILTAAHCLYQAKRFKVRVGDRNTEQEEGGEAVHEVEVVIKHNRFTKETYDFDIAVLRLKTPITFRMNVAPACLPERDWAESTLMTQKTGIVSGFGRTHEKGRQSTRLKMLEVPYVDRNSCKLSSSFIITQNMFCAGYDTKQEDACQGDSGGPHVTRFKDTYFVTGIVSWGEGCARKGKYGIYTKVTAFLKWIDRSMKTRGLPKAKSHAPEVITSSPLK

CO[C@H]1O[C@H](COS(=O)(=O)O)[C@@H](O[C@@H]2O[C@@H](C(=O)O)[C@@H](O[C@H]3O[C@H](COS(=O)(=O)O)[C@@H](O[C@@H]4O[C@H](C(=O)O)[C@@H](O[C@H]5O[C@H](COS(=O)(=O)O)[C@@H](O)[C@H](O)[C@H]5NS(=O)(=O)O)[C@H](O)[C@H]4O)[C@H](OS(=O)(=O)O)[C@H]3NS(=O)(=O)O)[C@H](O)[C@H]2OS(=O)(=O)O)[C@H](O)[C@H]1NS(=O)(=O)O [FONDAPARINUX]
IC50 (Coagulation factor X): 0.011 µM

O=C(O)[C@H]1O[C@@H](O[C@H]2[C@H](O)[C@@H](NS(=O)(=O)O)[C@@H](OCCNS(=O)(=O)O)O[C@@H]2COS(=O)(=O)O)[C@H](O)[C@@H](O)[C@@H]1O[C@H]1O[C@H](COS(=O)(=O)O)[C@@H](O)[C@H](O)[C@H]1NS(=O)(=O)O
IC50 (Heparanase): 0.393 µM
IC50 (Coagulation factor X): > 2 µM
IC50 (Prothrombin): > 2 µM
Kd (Platelet factor 4): 16 µM
inhibition [1]: 100%
inhibition [2]: 50%
inhibition (MIN6 [3]): Active
inhibition (MIN6 [4]): Active
inhibition [5]: Active
inhibition [6]: Active
inhibition (MIN6 [7]): Active
inhibition (MIN6 [8]): Active

O=C(O)[C@H]1O[C@@H](O[C@H]2[C@H](O)[C@@H](NS(=O)(=O)O)[C@H](OCCNS(=O)(=O)O)O[C@@H]2COS(=O)(=O)O)[C@H](O)[C@@H](O)[C@@H]1O[C@H]1O[C@H](COS(=O)(=O)O)[C@@H](O)[C@H](O)[C@H]1NS(=O)(=O)O
IC50 (Heparanase): 42.1 µM

— ChEMBL document CHEMBL4342500, “Modulating Heparanase Activity: Tuning Sulfation Pattern and Glycosidic Linkage of Oligosaccharides” (J Med Chem, 2020)
